This note sets out measurements from ChEMBL document CHEMBL1128528, “Structure-activity relationships of unsaturated analogues of valproic acid” (J Med Chem, 1995).

In data set [1] the test system is Mus musculus. The experiment in a line: Anticonvulsant activity against mice after intraperitoneal administration. In kind it is functional. To be noted: ip. The method, boiled down: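 Mice, 6 weeks old, eight per dose, received five ip doses of the sodium salt (4 mL/kg). Pentylenetetrazole (85 mg/kg, 10 mL/kg) was given sc at 10 min and animals were watched for 30 min. Unprotected meant a 5 s clonus with loss of balance. ED50 was read from percentage protection vs log(dose). Sedation was scored from activity and muscle tone during handling.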

The subject of data set [2] is Mus musculus. In words: Brain concentration after 15 min of administration. The data set is classed as functional. The method, boiled down:
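Mice (n = 5, or 4 where footnoted) were given an ED50 dose and killed at 15 min. Whole brains were homogenized in 0.32 M sucrose and stored at -78 °C. Sodium octanoate served as internal standard; samples were acidified with HCl and extracted into EtOAc. Acids were quantified as tert-butyldimethylsilyl esters by GC-MS (EI 70 eV, SIM at M+ − 57). Each sample ran in triplicate; values are mean ± SD.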

The nature of data set [3]: Partition coefficient (logP). In kind it is physicochemical. To be noted: octanol/water. The method, boiled down: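 Calculated with CLOGP for the undissociated acid as 1-octanol/water partition coefficient; cis and trans isomers not distinguished.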

On to `CC/C=C\C(=O)O`, for which the ED50 in data set [1] turned out to be 7 mmol/kg. In data set [2], this compound displayed a C of 4460 nM/g. The same compound showed a logP in data set [3] of 1.22.
In data set [1], `CC/C=C(\CCCC)C(=O)O` showed an ED50 of 0.87 mmol/kg. The same compound showed a C in data set [2] of 140 nM/g. The logP in data set [3] was 3.11.
Taken in the same sequence, the figures for `O=C(O)C1=CCCC1` were 4.7 mmol/kg, 500 nM/g and 1.1.
On the same counts, the results for `CC/C=C(\CC)C(=O)O` are 1.6 mmol/kg, 660 nM/g and 2.06.
The compound `C/C=C\C(=C/CC)C(=O)O` yielded an ED50 in data set [1] of 0.78 mmol/kg. The compound further registered a C in data set [2] of 350 nM/g. In data set [3], this compound displayed a logP of 2.22.
`CC/C=C/C(=O)O` yielded an ED50 in data set [1] of 6 mmol/kg. For the same compound, in data set [2], the C was found to be 2220 nM/g. Also, the logP in data set [3] stood at 1.22.
For `CC(C)=CC(=O)O`, it took a dose of 5.2 mmol/kg to reach the 50% effect level in data set [1] (ED50). The compound further showed a C in data set [2] of 2710 nM/g. Besides, the logP in data set [3] was 1.09.
Taken in the same sequence, the figures for `C/C=C/C(=C\CC)C(=O)O` were 1.4 mmol/kg, 680 nM/g and 2.22.
For `O=C(O)C1=CC2CCC1C2` (stereo unspecified), in data set [1], the ED50 is 2.9 mmol/kg. Also, the C in data set [2] was determined as 2150 nM/g. Further, in data set [3], the logP is 1.42.
Take `CC/C=C(\C)C(=O)O`: it took a dose of 4.4 mmol/kg to reach the 50% effect level in data set [1] (ED50). Further, in data set [2], the C is 1520 nM/g. Besides, in data set [3], the logP is 1.53.
Consider `CC/C=C(\CCC)C(=O)O`, for which the ED50 in data set [1] is 0.84 mmol/kg. Besides, the C in data set [2] came out at 260 nM/g. The compound also had a logP in data set [3] of 2.59.
Regarding `O=C(O)C=C1CCCC1`, it took a dose of 2.3 mmol/kg to reach the 50% effect level in data set [1] (ED50). In data set [2], this compound returned a C of 450 nM/g. Moreover, the logP in data set [3] is 1.72.
Taken in the same sequence, the figures for `O=C(O)C=C1CCCCCC1` were 0.96 mmol/kg, 159 nM/g and 2.84.
Taken in the same sequence, the figures for `O=C(O)C=C1CCCCC1` were 1.4 mmol/kg, 320 nM/g and 2.28.
On the same counts, the results for `O=C(O)C=C1CCCCCCC1` are 0.73 mmol/kg, 94 nM/g and 3.4.
For the compound `O=C(O)C1=CCCCC1`, the ED50 in data set [1] is 2.2 mmol/kg. This compound showed a C in data set [2] of 1210 nM/g. This compound came in with a logP in data set [3] of 1.66.
`CCCC(CCC)C(=O)O` [VALPROIC ACID] registered an ED50 in data set [1] of 0.83 mmol/kg. The compound further displayed a C in data set [2] of 620 nM/g. The logP in data set [3] is 2.72.

By ED50 is commonly meant the dose at which the effect has come halfway, by size or by number of responders. Broadly, the logP is the decadic logarithm of the partition coefficient of the neutral form, usually between octanol and water. A higher logP goes with higher lipophilicity.
